Key:
Type in all cases: functional
Escherichia coli [1] = assay: Synergistic antibacterial activity against Escherichia coli DH10B transfected with pBR322-catI-KPC-2 assessed as cefepime MIC at 4 ug/ml by broth microdilution method; details: dose 4 µg/ml
Method in brief: (§1)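 Broth microdilution per CLSI guidelines, using custom frozen panels. […] Each partner drug was also tested alone. MICs were run in triplicate and the modal value is reported.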

Escherichia coli [2] = assay: Synergistic antibacterial activity against Escherichia coli DH10B transfected with pBC SK (-) KPC-3 assessed as cefepime MIC at 4 ug/ml by broth microdilution method; details: dose 4 µg/ml
Escherichia coli [3] = assay: Synergistic antibacterial activity against Escherichia coli DH10B transfected with pBC SK (-) OXA-48 assessed as cefepime MIC at 4 ug/ml by broth microdilution method; details: dose 4 µg/ml; method in brief: as §1
Klebsiella pneumoniae [4] = assay: Synergistic antibacterial activity against Klebsiella pneumoniae 1315/2198 producing KPC-3 assessed as cefepime MIC at 4 ug/ml by broth microdilution method; details: dose 4 µg/ml; method in brief: as §1
Klebsiella pneumoniae [5] = assay: Synergistic antibacterial activity against Klebsiella pneumoniae 1398/2291 producing KPC-3 assessed as cefepime MIC at 4 ug/ml by broth microdilution method; details: dose 4 µg/ml; method in brief: as §1
Klebsiella pneumoniae [6] = assay: Synergistic antibacterial activity against Klebsiella pneumoniae 11978 producing OXA-48 assessed as cefepime MIC at 4 ug/ml by broth microdilution method; details: dose 4 µg/ml; method in brief: as §1
Pseudomonas aeruginosa [7] = assay: Synergistic antibacterial activity against Pseudomonas aeruginosa 795 assessed as cefepime MIC at 4 ug/ml by broth microdilution method; details: dose 4 µg/ml
Acinetobacter baumannii [8] = assay: Synergistic antibacterial activity against Acinetobacter baumannii PR323 producing OXA-24/40 assessed as cefepime MIC at 4 ug/ml by broth microdilution method; details: dose 4 µg/ml
Acinetobacter baumannii [9] = assay: Synergistic antibacterial activity against Acinetobacter baumannii PR359 producing OXA-23 assessed as cefepime MIC at 4 ug/ml by broth microdilution method; details: dose 4 µg/ml
Acinetobacter baumannii [10] = assay: Synergistic antibacterial activity against Acinetobacter baumannii PR381 producing OXA-24/40 assessed as cefepime MIC at 4 ug/ml by broth microdilution method; details: dose 4 µg/ml
Acinetobacter baumannii [11] = assay: Synergistic antibacterial activity against Acinetobacter baumannii PR474 producing OXA-23/24/40 assessed as cefepime MIC at 4 ug/ml by broth microdilution method; details: dose 4 µg/ml
Acinetobacter baumannii [12] = assay: Synergistic antibacterial activity against Acinetobacter baumannii PR476 producing OXA-24/40 assessed as cefepime MIC at 4 ug/ml by broth microdilution method; details: dose 4 µg/ml
Acinetobacter baumannii [13] = assay: Synergistic antibacterial activity against ADC deleted Acinetobacter baumannii transfected with pWH1266 producing OXA-24/40 assessed as cefepime MIC at 4 ug/ml by broth microdilution method; details: dose 4 µg/ml
Acinetobacter baumannii [14] = assay: Synergistic antibacterial activity against ADC deleted Acinetobacter baumannii assessed as cefepime MIC at 8 ug/ml by broth microdilution method; details: dose 8 µg/ml
Klebsiella pneumoniae [15] = assay: Synergistic antibacterial activity against Klebsiella pneumoniae 1084/1957 producing KPC-3 assessed as cefepime MIC at 8 ug/ml by broth microdilution method; details: dose 8 µg/ml; method in brief: as §1
Acinetobacter baumannii [16] = assay: Synergistic antibacterial activity against Acinetobacter baumannii PR319 producing OXA-23/24/40 assessed as cefepime MIC at 8 ug/ml by broth microdilution method; details: dose 8 µg/ml
Acinetobacter baumannii [17] = assay: Synergistic antibacterial activity against Acinetobacter baumannii PR363 producing OXA-23 assessed as cefepime MIC at 8 ug/ml by broth microdilution method; details: dose 8 µg/ml
Klebsiella pneumoniae [18] = assay: Synergistic antibacterial activity against Klebsiella pneumoniae 1084/1957 producing KPC-3 assessed as meropenem MIC at 4 ug/ml by broth microdilution method; details: dose 4 µg/ml; method in brief: as §1
Klebsiella pneumoniae [19] = assay: Synergistic antibacterial activity against Klebsiella pneumoniae 761/1723 producing KPC-3 assessed as meropenem MIC at 4 ug/ml by broth microdilution method; details: dose 4 µg/ml
Klebsiella pneumoniae [20] = assay: Synergistic antibacterial activity against Klebsiella pneumoniae 972/1910 producing KPC-3 assessed as meropenem MIC at 4 ug/ml by broth microdilution method; details: dose 4 µg/ml
Klebsiella pneumoniae [21] = assay: Synergistic antibacterial activity against Klebsiella pneumoniae 11978 producing OXA-48 assessed as meropenem MIC at 4 ug/ml by broth microdilution method; details: dose 4 µg/ml; method in brief: as §1
Klebsiella pneumoniae [22] = assay: Synergistic antibacterial activity against Klebsiella pneumoniae jefferson 1773 producing OXA-181 assessed as meropenem MIC at 4 ug/ml by broth microdilution method; details: dose 4 µg/ml
Acinetobacter baumannii [23] = assay: Synergistic antibacterial activity against Acinetobacter baumannii PR359 producing OXA-23 assessed as meropenem MIC at 4 ug/ml by broth microdilution method; details: dose 4 µg/ml
Acinetobacter baumannii [24] = assay: Synergistic antibacterial activity against Acinetobacter baumannii PR363 producing OXA-23 assessed as meropenem MIC at 4 ug/ml by broth microdilution method; details: dose 4 µg/ml
Acinetobacter baumannii [25] = assay: Synergistic antibacterial activity against Acinetobacter baumannii PR474 producing OXA-23/24/40 assessed as meropenem MIC at 4 ug/ml by broth microdilution method; details: dose 4 µg/ml
Acinetobacter baumannii [26] = assay: Synergistic antibacterial activity against Acinetobacter baumannii PR476 producing OXA-24/40 assessed as meropenem MIC at 4 ug/ml by broth microdilution method; details: dose 4 µg/ml
Escherichia coli [27] = assay: Synergistic antibacterial activity against Escherichia coli DH10B transfected with pBR322-catI-KPC-2 assessed as meropenem MIC at 8 ug/ml by broth microdilution method; details: dose 8 µg/ml; method in brief: as §1
Escherichia coli [28] = assay: Synergistic antibacterial activity against Escherichia coli DH10B transfected with pBC SK (-) KPC-2 assessed as meropenem MIC at 8 ug/ml by broth microdilution method; details: dose 8 µg/ml
Escherichia coli [29] = assay: Synergistic antibacterial activity against Escherichia coli DH10B transfected with pBC SK (-) OXA-48 assessed as meropenem MIC at 8 ug/ml by broth microdilution method; details: dose 8 µg/ml; method in brief: as §1
Acinetobacter baumannii [30] = assay: Synergistic antibacterial activity against ADC deleted Acinetobacter baumannii transfected with pWH1266 OXA-23 assessed as meropenem MIC at 8 ug/ml by broth microdilution method; details: dose 8 µg/ml
Method in brief: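 Broth microdilution per CLSI guidelines in frozen panels. Test compound held at fixed 8 mg/L while the partner β-lactam concentration was increased. Run in triplicate; modal MIC reported.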

Klebsiella pneumoniae [31] = assay: Synergistic antibacterial activity against Klebsiella pneumoniae 1108/1989 producing KPC-3 assessed as meropenem MIC at 8 ug/ml by broth microdilution method; details: dose 8 µg/ml; method in brief: as §1
Klebsiella pneumoniae [32] = assay: Synergistic antibacterial activity against Klebsiella pneumoniae 761/1723 producing KPC-3 assessed as meropenem MIC at 8 ug/ml by broth microdilution method; details: dose 8 µg/ml
Klebsiella pneumoniae [33] = assay: Synergistic antibacterial activity against Klebsiella pneumoniae 1354/2241 producing KPC-3 assessed as meropenem MIC at 8 ug/ml by broth microdilution method; details: dose 8 µg/ml; method in brief: as §1
Klebsiella pneumoniae [34] = assay: Synergistic antibacterial activity against Klebsiella pneumoniae 11978 producing OXA-48 assessed as meropenem MIC at 8 ug/ml by broth microdilution method; details: dose 8 µg/ml; method in brief: as §1
Klebsiella pneumoniae [35] = assay: Synergistic antibacterial activity against Klebsiella pneumoniae CAV 1636 producing OXA-181 assessed as meropenem MIC at 8 ug/ml by broth microdilution method; details: dose 8 µg/ml
Pseudomonas aeruginosa [36] = assay: Synergistic antibacterial activity against Pseudomonas aeruginosa 839 assessed as meropenem MIC at 8 ug/ml by broth microdilution method; details: dose 8 µg/ml
Acinetobacter baumannii [37] = assay: Synergistic antibacterial activity against Acinetobacter baumannii PR323 producing OXA-24/40 assessed as meropenem MIC at 8 ug/ml by broth microdilution method; details: dose 8 µg/ml

N#C[C@@H]1CC[C@@H]2CN1C(=O)N2OS(=O)(=O)[O-].[Na+]
MIC (Escherichia coli [1]): ≤ 0.12 µg/mL
MIC (Escherichia coli [2]): ≤ 0.12 µg/mL
MIC (Escherichia coli [3]): ≤ 0.12 µg/mL
MIC (Klebsiella pneumoniae [4]): 0.25 µg/mL
MIC (Klebsiella pneumoniae [5]): ≤ 0.12 µg/mL
MIC (Klebsiella pneumoniae [6]): 0.5 µg/mL
MIC (Pseudomonas aeruginosa [7]): > 16 µg/mL
MIC (Acinetobacter baumannii [8]): > 16 µg/mL
MIC (Acinetobacter baumannii [9]): 8 µg/mL
MIC (Acinetobacter baumannii [10]): 16 µg/mL
MIC (Acinetobacter baumannii [11]): 8 µg/mL
MIC (Acinetobacter baumannii [12]): 2 µg/mL
MIC (Acinetobacter baumannii [13]): 16 µg/mL
MIC (Acinetobacter baumannii [14]): 0.5 µg/mL
MIC (Klebsiella pneumoniae [15]): ≤ 0.12 µg/mL
MIC (Acinetobacter baumannii [16]): > 16 µg/mL
MIC (Acinetobacter baumannii [17]): 8 µg/mL
MIC (Klebsiella pneumoniae [18]): ≤ 0.12 µg/mL
MIC (Klebsiella pneumoniae [19]): ≤ 0.12 µg/mL
MIC (Klebsiella pneumoniae [20]): ≤ 0.12 µg/mL
MIC (Klebsiella pneumoniae [21]): ≤ 0.12 µg/mL
MIC (Klebsiella pneumoniae [22]): 0.25 µg/mL
MIC (Acinetobacter baumannii [23]): 4 µg/mL
MIC (Acinetobacter baumannii [24]): 4 µg/mL
MIC (Acinetobacter baumannii [25]): > 16 µg/mL
MIC (Acinetobacter baumannii [26]): 0.25 µg/mL
MIC (Escherichia coli [27]): ≤ 0.12 µg/mL
MIC (Escherichia coli [28]): ≤ 0.12 µg/mL
MIC (Escherichia coli [29]): ≤ 0.12 µg/mL
MIC (Acinetobacter baumannii [30]): 4 µg/mL
MIC (Klebsiella pneumoniae [31]): ≤ 0.12 µg/mL
MIC (Klebsiella pneumoniae [32]): ≤ 0.12 µg/mL
MIC (Klebsiella pneumoniae [33]): ≤ 0.12 µg/mL
MIC (Klebsiella pneumoniae [34]): ≤ 0.12 µg/mL
MIC (Klebsiella pneumoniae [35]): ≤ 0.12 µg/mL
MIC (Pseudomonas aeruginosa [36]): 1 µg/mL
MIC (Acinetobacter baumannii [37]): 16 µg/mL
